Measurements taken from ChEMBL document CHEMBL4196140, “Spiro-Phthalides and Isocoumarins Isolated from the Marine-Sponge-Derived Fungus Setosphaeria sp. SCSIO41009” (J Nat Prod, 2018).
Values after ≈ are worked out from the molar mass of the structure shown. Active and inactive are the calls of the source. The rule behind the calls is not given here.

Tests used:
[1] = test system: Influenza A virus; assay: Antiviral activity against Influenza A virus H1N1 A/FM-1/1/47 infected in MDCK cells assessed as inhibition of virus-induced cytopathic effect after 48 hrs by MTT assay; assay type: functional, organism-based
[2] = test system: Staphylococcus aureus; assay: Antimicrobial activity against Staphylococcus aureus by broth microdilution method; assay type: functional, organism-based
[3] = molecular target: T1, Phosphotyrosine protein phosphatase (Mycobacterium tuberculosis) (UniProt A0A045ISB3); assay: Inhibition of Mycobacterium PTPB at 50 uM using p-nitrophenyl phosphate as substrate incubated for 10 mins followed by substrate addition and measured for 5 mins by spectrophotometric method
T1 sequence (whole entry): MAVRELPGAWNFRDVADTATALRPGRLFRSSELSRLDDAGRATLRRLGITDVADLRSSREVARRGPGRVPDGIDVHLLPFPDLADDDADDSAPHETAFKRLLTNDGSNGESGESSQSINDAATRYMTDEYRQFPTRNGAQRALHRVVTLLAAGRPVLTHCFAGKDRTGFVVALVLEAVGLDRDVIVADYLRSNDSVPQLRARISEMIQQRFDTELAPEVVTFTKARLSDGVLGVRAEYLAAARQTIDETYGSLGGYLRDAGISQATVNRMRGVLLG

[4] = Antioxidant activity assessed as DPPH radical scavenging activity incubated for 30 mins in dark condition; assay type: functional
Procedure, shortened: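 Test samples in DMSO were mixed 1:9 with freshly made 0.2 mM DPPH in EtOH (DPPH stock level), giving final compound levels of 50, 25, 12.5, 6.25 and 3.125 μg/mL, in triplicate, with ascorbic acid as positive control. After 30 min in the dark, the fall in absorbance at 517 nm was read. Blank: EtOH instead of DPPH. Control: DMSO instead of sample. % scavenging = [1 − (sample − blank)/control] × 100. IC50 is the concentration scavenging 50% of radicals.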

[5] = test system: Colletotrichum asianum; assay: Antimicrobial activity against Colletotrichum asianum by broth microdilution method; assay type: functional
[6] = test system: Colletotrichum acutatum; assay: Antimicrobial activity against Colletotrichum acutatum by broth microdilution method; assay type: functional

| SMILES | inhibition [1] | Activity [2] | inhibition [3] | IC50 [4] [µM] | MIC [5] [µg/mL] | MIC [6] [µg/mL] |
| --- | --- | --- | --- | --- | --- | --- |
| CCC[C@H]1C[C@H]2OC(=O)c3c(cc(OC)c(O)c3O)[C@H]2O1 | inactive | inactive | inactive | 38 |  |  |
| CC[C@H](O)[C@H]1C[C@H]2OC(=O)c3c(cc(OC)c(OC)c3O)[C@H]2O1 | inactive | inactive | inactive |  |  |  |
| CCC(O)Cc1c(OC)cc(=O)oc1C (centres undefined) | inactive | inactive | inactive |  |  |  |
| COc1cc2c(c(O)c1OC)C(=O)O[C@@H]1C[C@H](C[C@@H](C)O)O[C@H]21 | inactive | inactive | inactive |  |  |  |
| CCC[C@@H]1C[C@H]2OC(=O)c3c(cc(OC)c(OC)c3O)[C@@H]2O1 | inactive | inactive | inactive |  |  |  |
| COc1cc2c(c(O)c1OC)C(=O)O[C@@H]1C[C@H](CCC(=O)O)O[C@H]21 | inactive | inactive | inactive |  |  |  |
| CCCC(=O)CC[C@@H]1OC(=O)c2c1cc(OC)c(OC)c2O | inactive | inactive | inactive |  |  |  |
| COc1cc(=O)oc(C)c1CCCC(=O)O | inactive | inactive | inactive |  |  |  |
| CCCCc1c(OC)cc(=O)oc1CO | inactive | inactive | inactive |  |  |  |
| CCCCOCc1c(O)cc(C)c2c1Oc1c(C)cc(O)c(C)c1OC2=O | inactive | inactive | inactive |  | 630 (≈ 1690 µM) | 630 (≈ 1690 µM) |
| COC(=O)CCCc1c(OC)cc(=O)oc1C | inactive | inactive | inactive |  |  |  |
| CCCCc1c(OC)cc(=O)oc1C | inactive | inactive | inactive |  |  |  |
| COc1cc2c(c(O)c1OC)C(=O)O[C@@H]1C[C@H](CCCO)O[C@H]21 | inactive | inactive | inactive |  |  |  |
| CCCCC1=C(OC)C(=O)OC1(C)O (racemic) | inactive | inactive | inactive |  |  |  |
| COc1cc(=O)oc(C)c1CCC(C)O (centres undefined) | inactive | inactive | inactive |  |  |  |
| CCC[C@@H]1C[C@H]2OC(=O)c3c(cc(O)c(OC)c3O)[C@@H]2O1 | inactive | inactive | inactive |  |  |  |
| CCC[C@H]1C[C@H]2OC(=O)c3c(cc(OC)c(OC)c3O)[C@@H]2O1 | inactive | inactive | inactive |  |  |  |
| O=C1O[C@H]([C@@H](O)CO)C(O)=C1O [ASCORBIC ACID] |  |  |  | 39 |  |  |
| COCc1c(O)cc(C)c2c1Oc1c(C)cc(O)c(C)c1OC2=O | inactive | inactive | inactive |  | 160 (≈ 484 µM) | 310 (≈ 938 µM) |
| CC[C@@H](O)[C@H]1C[C@H]2OC(=O)c3c(cc(OC)c(OC)c3O)[C@H]2O1 | inactive | inactive | inactive |  |  |  |
| C[C@@H]1C[C@@H]([C@H](O)CC2CC(=O)NC(=O)C2)C(=O)[C@@H](C)C1 [CYCLOHEXIMIDE] |  |  |  |  | 80 (≈ 284 µM) | 40 (≈ 142 µM) |
| CCC[C@H]1C[C@H](O)[C@@]2(OC(=O)c3c2cc(OC)c(OC)c3O)O1 | inactive | inactive | inactive |  |  |  |
| CCCC(=O)CC[C@H]1OC(=O)c2c1cc(O)c(OC)c2O | inactive | inactive | inactive |  |  |  |
| CCC[C@H]1C[C@H](O)[C@]2(OC(=O)c3c2cc(OC)c(OC)c3O)O1 | inactive | inactive | inactive |  |  |  |
